From ChEMBL document CHEMBL1150811, “New modified eremophilanes from the roots of Psacalium radulifolium” (J Nat Prod, 2001)
In brackets after ≈: the same amount, converted by molar mass.

Tests used:
Escherichia coli = experiment: Antimicrobial activity against Escherichia coli ATCC 8937; type: functional
Procedure, shortened: (§1)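 Agar dilution: each natural product suspended in 10% DMSO and added at various concentrations to melted agar in Petri dishes; plates incubated 24 h at 37 °C; gentamicin and nystatin as reference standards; run in duplicate.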

Pseudomonas aeruginosa = experiment: Antimicrobial activity against Pseudomonas aeruginosa ATCC 27853; type: functional; procedure, shortened: as §1
Proteus mirabilis = experiment: Antimicrobial activity against Proteus mirabilis ATCC 12453; type: functional; procedure, shortened: as §1
Candida albicans = experiment: Antimicrobial activity against Candida albicans ATCC 10231; type: functional; procedure, shortened: as §1
Artemia salina = experiment: Toxicity against Artemia salina; type: organism-based; conditions: in vivo
Staphylococcus aureus = experiment: Antimicrobial activity against Staphylococcus aureus ATCC 6358

Row | SMILES | MIC (Escherichia coli) [µg/mL] | MIC (Pseudomonas aeruginosa) [µg/mL] | MIC (Proteus mirabilis) [µg/mL] | MIC (Candida albicans) [µg/mL] | LD50 (Artemia salina) [ppm] | MIC (Staphylococcus aureus) [µg/mL]
1 | COc1c2c(c(C)c3c(C)coc13)[C@@H](C)CC=C2 | > 400 | > 400 | > 400 | > 400 | > 1000 | 400 (≈ 1650 µM)
2 | C[C@H]1CCCc2c(O)c(O)c3c(c21)COC(=O)C3(C)O (mixture of isomers) | > 400 | > 400 |  | > 400 | 230 | 200
3 | Cc1coc2c1C(C)(O)C1=C(CCC[C@@H]1C)C2=O (mixture of isomers) [cacalone/epi-cacalone] | > 1000 | > 1000 | > 1000 | > 1000 | 269 | 250
4 | Cc1coc2c(O)c3c(c(Cc4oc5c(O)c6c(c(C)c5c4C)[C@@H](C)CCC6)c12)[C@@H](C)CCC3 [ADENOSTIN A] | > 400 | > 400 |  | > 400 | 230 | 50 (≈ 109 µM)
5 | Cc1coc2c(O)c3c(c(C)c12)[C@@H](C)CCC3 [CACALOL] | 25 (≈ 109 µM) | > 400 | 12 (≈ 52.1 µM) | 12 (≈ 52.1 µM) | 12 | 12 (≈ 52.1 µM)
6 | CC(=O)O[C@@H]1c2c(C)coc2C(=O)C2=CCC[C@H](C)[C@]21C [DECOMPOSTIN] | > 400 | > 400 | > 400 | > 400 | > 1000 | > 400
7 | C/C=C\C(=O)O[C@@H]1c2c(C)coc2C(=O)C2=CCC[C@H](C)[C@]21C [NEOADENOSTYLONE] | > 400 | > 400 |  | > 400 | 21.7 | > 400
8 | COc1c2c(c(C)c3c1OC(=O)[C@@]3(C)O)[C@@H](C)CCC2 [RADULIFOLIN B] | > 400 | > 400 |  | > 400 | 52.5 | 100 (≈ 362 µM)
